From ChEMBL document CHEMBL5149993, “Rational Design of Photochromic Analogues of Tricyclic Drugs” (J Med Chem, 2021)
Active and inactive are the calls of the source. The calls are words filed in the database; no cut-off is given here.

Tests used:
[1] = Displacement of [3H]-QNB from Wistar rat brain membrane mAChR assessed as inhibition constant incubated for 30 mins by radioligand competitive binding assay; type: cell membranes
In short: (§1)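 Female Wistar rat cortex membranes (30 μg protein) in tris-HCl with 6 mM MgCl₂, 200 pM [³H]QNB (Kd 40 pM), ligands from 1 or 10 nM to 300 μM; 30 min at 37 °C equilibrium. Filtration through GF/C filters, scintillation counting. Nonspecific binding defined with 2 μM atropine. One-site competitive fits gave IC50 and Ki; n = 4 per isomer, n = 2 for reference.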

[2] = Displacement of [3H]-QNB from Wistar rat brain membrane mAChR incubated for 30 mins by radioligand competitive binding assay; type: cell membranes; in short: as §1
[3] = target: T1, Muscarinic acetylcholine receptor M1 (Homo sapiens) (UniProt P11229); experiment: Antagonist activity at human M1 mAChR receptor expressed in HEK cells assessed as reduction in total cell response at 100 uM by real-time calcium imaging method relative to control; type: functional, cell-based; design: scale not given: the % may be the effect or the level left
T1 sequence (whole entry): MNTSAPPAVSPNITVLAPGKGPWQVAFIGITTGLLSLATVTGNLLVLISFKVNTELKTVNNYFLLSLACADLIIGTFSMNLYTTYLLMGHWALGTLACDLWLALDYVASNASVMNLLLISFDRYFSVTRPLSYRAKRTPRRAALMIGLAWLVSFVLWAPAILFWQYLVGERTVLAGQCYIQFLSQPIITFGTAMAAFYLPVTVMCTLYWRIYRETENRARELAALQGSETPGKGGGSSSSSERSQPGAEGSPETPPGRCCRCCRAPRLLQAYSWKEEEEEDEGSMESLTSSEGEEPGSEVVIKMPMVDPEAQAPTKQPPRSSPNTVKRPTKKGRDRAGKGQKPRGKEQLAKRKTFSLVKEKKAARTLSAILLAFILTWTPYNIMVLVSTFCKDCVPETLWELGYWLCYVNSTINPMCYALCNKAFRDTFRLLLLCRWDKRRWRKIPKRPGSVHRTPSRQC
In short: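 tsA201 cells transiently transfected with human M1 (± R-GECO1), used 48–72 h post-transfection. OGB-1 AM loading at 10 μM final, 30 min, 37 °C; HEPES bath pH 7.4 with 2 mM CaCl₂. Test at 100 μM against 0.5 μM ACh; cis formed by 2 min 365 nm pre-illumination or continuous 460 nm light. Responses normalized to 0.5 μM ACh maximum; Wilcoxon signed rank test.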

[4] = Thermal stability of the compound assessed as half life; type: physicochemical
[5] = target: T2, Muscarinic acetylcholine receptor M1 (Homo sapiens, UniProt P11229); experiment: Displacement of [3H]-pirenzepine from human recombinant M1 receptor expressed in CHO cells incubated for 60 mins by topcount scintillation counter method; type: cell-based
T2 sequence (P11229 whole entry): T1 sequence (whole entry)
In short: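 Membranes from CHO cells with human M1 (45 μg protein), 2 nM [³H]pirenzepine (Kd 13 nM), 60 min at 22 °C. Nonspecific binding with 1 μM atropine. GF/B filtration, scintillation counting. Tested at 1, 10 and 100 μM after 30 min 365 nm irradiation of DMSO stock; % inhibition, duplicate.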

Cardiac atrium = experiment: Anticholinergic activity in isolated CD1 mouse CCh-induced bradycardia atrium assessed as recovery of CCh-indued contraction frequency at 100 uM; type: functional, tissue-based
In short: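 Right atria from CD1 male mice, 10–12 weeks, in carbogenated Krebs, pH 7.4, under 0.2 g tension. Isometric recording of spontaneous contractions after 5–10 min equilibration. Bradycardia induced with CCh 10⁻⁶ M; test compound then added and beats/min measured.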

[6] = target: Muscarinic acetylcholine receptor M2 (human) (UniProt P08172); experiment: Displacement of [3H]AF-DX384 from human recombinant M2 receptor expressed in CHO cells by topcount scintillation counter method

Row | Ki [1] [µM] | IC50 [2] [µM] | Activity [3] [%] | half-life [4] [h] | Activity ([3]; filed as antagonist) [%] | IC50 [5] [µM] | Structure (SMILES) | Activity (Cardiac atrium) | IC50 [6] [µM]
1 | 5.3 | 32 | 14 | – | – | – | CN1CCN(CC(=O)Nc2ccccc2/N=N\c2ccc(N(C)C)cc2)CC1 | – | –
2 | 1.7 | 9.9 | – | 3.03 | 64 | – | CN1CCN(CC(=O)Nc2ccccc2/N=N/c2ccccc2)CC1.Cl.Cl | – | –
3 | 6.4 | 38 | – | 1.18 | – | – | CN1CCN(CC(=O)Nc2ccccc2/N=N/c2cccnc2)CC1.Cl.Cl | – | –
4 | 7 | 42 | – | 1.18 | – | – | CN1CCN(CC(=O)Nc2ccccc2/N=N\c2cccnc2)CC1.Cl.Cl | – | –
5 | 1.5 | 9.2 | – | 3.03 | 73 | 1.9 | CN1CCN(CC(=O)Nc2ccccc2/N=N\c2ccccc2)CC1.Cl.Cl | Active | 28
6 | 5.3 | 33 | – | – | – | – | CN1CCN(CC(=O)Nc2ccccc2/N=N/c2ccc(N(C)C)cc2)CC1 | – | –
7 | – | – | – | – | – | – | CN1CCN(CC(=O)N2c3ccccc3C(=O)Nc3cccnc32)CC1 | Active | –
